Reference: ChEMBL document CHEMBL4017532, “Multifunctional Hybrid Compounds Derived from 2-(2,5-Dioxopyrrolidin-1-yl)-3-methoxypropanamides with Anticonvulsant and Antinociceptive Properties” (J Med Chem, 2017)
Active and inactive are the calls of the source.

Legend:
Mus musculus [1] = assay: Antiallodynic activity in oxaliplatin-induced Albino Swiss CD-1 mouse model of peripheral neuropathy assessed as elevation in pain sensitivity threshold at […], ip administered 30 mins prior to oxaliplatin challenge relative to control; format: functional
Mus musculus [2] = assay: Anticonvulsant activity in Albino Swiss CD-1 mouse assessed as inhibition of pentylenetetrazole-induced seizures by measuring time to peak effect at 100 mg/kg, ip administered up to 2 hrs prior to PTZ induction measured for 30 mins; format: functional
Mus musculus [3] = assay: Antiallodynic activity in oxaliplatin-induced Albino Swiss CD-1 mouse model of peripheral neuropathy assessed as elevation in pain sensitivity threshold administered ip 30 mins prior to oxaliplatin challenge; format: functional, organism-based
Outline: (§1)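 Male CD-1 mice, 18–25 g, that had developed oxaliplatin-induced tactile allodynia were dosed ip 30 min before testing. Doses were 25, 50 or 100 mg/kg, or 50, 100 or 150 mg/kg for the reference. Vehicle was 1% aqueous Tween 80. Paw-withdrawal force was measured by von Frey filaments. Data are mean ± SEM, analysed by repeated-measures ANOVA with Dunnett's test against oxaliplatin plus vehicle mice.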

Mus musculus [4] = assay: Antinociceptive activity in Albino Swiss CD-1 mouse assessed as inhibition of formalin-induced neurogenic pain response administered ip 30 mins before formalin injection measured up to 5 mins; format: functional; conditions: Swiss CD-1, ip
Outline: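 Male CD-1 mice were given test agents ip 30 min before subcutaneous intraplantar formalin. Doses were 12.5, 25 or 50 mg/kg, or 100, 150 or 200 mg/kg for the reference. Vehicle was 1% Tween 80 at 10 mL/kg. Paw licking time was recorded in phase I (0–5 min) and phase II (15–30 min). Data are mean ± SEM of 8–10 mice, by Dunnett's test. ED50 was obtained by log-probit analysis with 95% confidence limits.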

[5] = biological target: Voltage-gated inwardly rectifying potassium channel KCNH2 (Homo sapiens, UniProt Q12809); assay: Displacement of [3H]astemizole from human hERG expressed in HEK293 cell membrane at 200 uM after 90 mins by liquid scintillation counting; format: cell membranes; conditions: hek293, 1.5 h
Outline: (§2)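 Radioligand binding was run as a contract service. Percent inhibition of specific labelled-ligand binding was measured at 100 μM test compound, or 200 μM for hERG.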

Rattus norvegicus [6] = species on record: Rattus norvegicus; assay: Displacement of [3H]GABA from GABA transporter in rat cerebral cortex at 100 uM by liquid scintillation spectrometry; outline: as §2
[7] = biological target: GABA-A receptor; alpha-1/beta-2/gamma-2 (Homo sapiens) (UniProt P14867+P47870+P18507); assay: Displacement of [3H]muscimol from human GABAalpha1beta2gamma2 receptor expressed in CHO cells at 100 uM after 30 mins by liquid scintillation counting; format: cell-based; outline: as §2
Mus musculus [8] = assay: Protection index, ratio of TD50 for neurotoxicity in ip dosed Albino Swiss CD-1 mouse to ED50 for ip dosed pentylenetetrazole induced seizure Albino Swiss CD-1 mouse model
Outline: (§3)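 Acute neurological toxicity after ip dosing (1% Tween 80 suspension) was assessed in the mouse chimney test. TD50 with 95% confidence limits was derived by probit analysis. Protective index is TD50 from the chimney test divided by ED50 from the MES, scPTZ or 6 Hz test.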

Rattus norvegicus [9] = species on record: Rattus norvegicus; assay: Displacement of [3H]nitrendipine from L-type calcium channel dihydropyridine binding site in rat cerebral cortex at 100 uM by liquid scintillation spectrometry; outline: as §2
Rattus norvegicus [10] = species on record: Rattus norvegicus; assay: Displacement of [3H]-batrachotoxinin from sodium channel site 2 in rat cerebral cortex at 100 uM after 60 mins by liquid scintillation spectroscopic method
Outline: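 Run commercially by an outside contract lab, with the compound tested at 100 μM. The read-out was percent inhibition of binding of the radiolabelled ligand, reported as compound binding.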

Mus musculus [11] = assay: Anticonvulsant activity in Albino Swiss CD-1 mouse assessed as inhibition of pentylenetetrazole-induced seizures at 100 mg/kg, ip administered up to 0.5 hrs prior to PTZ induction measured after 30 mins relative to control; format: functional; design: scale not given: the % may be the effect or the level left
Rattus norvegicus [12] = species on record: Rattus norvegicus; assay: Displacement of [3H]diltiazem from L-type calcium channel diltiazem binding site in rat cerebral cortical membranes at 100 uM after 60 mins; format: cell membranes; outline: as §2
Mus musculus [13] = assay: Antinociceptive activity in Albino Swiss CD-1 mouse assessed as inhibition of capsaicin-induced nociception by measuring time spent licking injected paw at 100 mg/kg, ip administered 30 mins mins prior to capsaicin challenge measured for 5 mins relative to control; format: functional; conditions: Swiss CD-1, ip
Outline: (§4)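 Mice (male CD-1, 18–25 g) were pretreated ip 30 min before intraplantar capsaicin. Doses were 25, 50 or 100 mg/kg, or 100, 150 or 200 mg/kg for the reference. Vehicle was 1% Tween 80 at 10 mL/kg. Duration of nociceptive response was scored over 5 min after injection. Data are mean ± SEM of 8–10 mice, by one-way ANOVA with Dunnett's test against vehicle.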

Mus musculus [14] = assay: Antiallodynic activity in oxaliplatin-induced Albino Swiss CD-1 mouse model of peripheral neuropathy assessed as elevation in pain sensitivity threshold at 100 mg/kg, ip administered 30 mins prior to oxaliplatin challenge relative to control; format: functional; outline: as §1
Mus musculus [15] = assay: Toxicity in Albino Swiss CD-1 mouse assessed as motor coordination impairment at 50 to 150 mg/kg, ip by rotarod test; format: organism-based; conditions: in vivo
Mus musculus [16] = assay: Anticonvulsant activity in Albino Swiss CD-1 mouse assessed as protection against maximal electroshock-induced seizures by measuring time to peak effect at 100 mg/kg, ip pretreated up to 2 hrs followed by 50 Hz current induction for […]; format: functional
Rattus norvegicus [17] = species on record: Rattus norvegicus; assay: Displacement of (-)-[3H](-)D 888 from L-type calcium channel verapamil binding site in rat cerebral cortex at 100 uM; outline: as §2
Mus musculus [18] = assay: Analgesic activity in Albino Swiss CD-1 mouse assessed as increase in pain response latency administered at 150 mg/kg, ip treated up to 90 mins prior to tet by hot plate assay; format: functional, organism-based
Outline: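 Male CD-1 mice, 18–25 g, 6–12 per group, given test agents as 1% aqueous Tween 80 suspension ip. Doses were 50, 100 or 150 mg/kg, with morphine hydrochloride at 4 mg/kg as reference. Mice were placed on the hot plate 15, 30, 45, 60 and 90 min after dosing, and latency to pain reaction was recorded.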

[19] = Retention time of the compound by LC-MS method
[20] = Neurotoxicity in ip dosed Albino Swiss CD-1 mouse assessed as induction of motor impairment measured up to 60 secs by chimney test; format: toxicity, organism-based; conditions: in vivo; outline: as §3
Mus musculus [21] = assay: Protection index, ratio of TD50 for neurotoxicity in ip dosed Albino Swiss CD-1 mouse to ED50 for ip dosed Albino Swiss CD-1 mouse model of 6 Hz-induced siezures; outline: as §3
Mus musculus [22] = assay: Anticonvulsant activity in ip dosed Albino Swiss CD-1 mouse assessed as protection against 32 mA current-induced seizure treated up to 2 hrs prior to 6-Hz current induction measured at time to peak effect; format: functional; conditions: Swiss CD-1, ip
Mus musculus [23] = assay: Anticonvulsant activity in ip dosed Albino Swiss CD-1 mouse assessed as inhibition of pentylenetetrazole-induced seizures administered up to 2 hrs prior to PTZ induction measured at time to peak effect; format: functional; conditions: Swiss CD-1, ip
Mus musculus [24] = species on record: Mus musculus; assay: Potency index, ratio of valproic acid ED50 to compound ED50 for protection against pentylenetetrazole-induced seizures in Albino Swiss CD-1 mouse; format: functional
Mus musculus [25] = assay: Antinociceptive activity in Albino Swiss CD-1 mouse assessed as inhibition of capsaicin-induced nociception by measuring time spent licking injected paw administered ip 30 mins mins prior to capsaicin challenge measured for 5 mins; format: functional, organism-based; outline: as §4

Sequence of Voltage-gated inwardly rectifying potassium channel KCNH2 (Q12809 whole entry): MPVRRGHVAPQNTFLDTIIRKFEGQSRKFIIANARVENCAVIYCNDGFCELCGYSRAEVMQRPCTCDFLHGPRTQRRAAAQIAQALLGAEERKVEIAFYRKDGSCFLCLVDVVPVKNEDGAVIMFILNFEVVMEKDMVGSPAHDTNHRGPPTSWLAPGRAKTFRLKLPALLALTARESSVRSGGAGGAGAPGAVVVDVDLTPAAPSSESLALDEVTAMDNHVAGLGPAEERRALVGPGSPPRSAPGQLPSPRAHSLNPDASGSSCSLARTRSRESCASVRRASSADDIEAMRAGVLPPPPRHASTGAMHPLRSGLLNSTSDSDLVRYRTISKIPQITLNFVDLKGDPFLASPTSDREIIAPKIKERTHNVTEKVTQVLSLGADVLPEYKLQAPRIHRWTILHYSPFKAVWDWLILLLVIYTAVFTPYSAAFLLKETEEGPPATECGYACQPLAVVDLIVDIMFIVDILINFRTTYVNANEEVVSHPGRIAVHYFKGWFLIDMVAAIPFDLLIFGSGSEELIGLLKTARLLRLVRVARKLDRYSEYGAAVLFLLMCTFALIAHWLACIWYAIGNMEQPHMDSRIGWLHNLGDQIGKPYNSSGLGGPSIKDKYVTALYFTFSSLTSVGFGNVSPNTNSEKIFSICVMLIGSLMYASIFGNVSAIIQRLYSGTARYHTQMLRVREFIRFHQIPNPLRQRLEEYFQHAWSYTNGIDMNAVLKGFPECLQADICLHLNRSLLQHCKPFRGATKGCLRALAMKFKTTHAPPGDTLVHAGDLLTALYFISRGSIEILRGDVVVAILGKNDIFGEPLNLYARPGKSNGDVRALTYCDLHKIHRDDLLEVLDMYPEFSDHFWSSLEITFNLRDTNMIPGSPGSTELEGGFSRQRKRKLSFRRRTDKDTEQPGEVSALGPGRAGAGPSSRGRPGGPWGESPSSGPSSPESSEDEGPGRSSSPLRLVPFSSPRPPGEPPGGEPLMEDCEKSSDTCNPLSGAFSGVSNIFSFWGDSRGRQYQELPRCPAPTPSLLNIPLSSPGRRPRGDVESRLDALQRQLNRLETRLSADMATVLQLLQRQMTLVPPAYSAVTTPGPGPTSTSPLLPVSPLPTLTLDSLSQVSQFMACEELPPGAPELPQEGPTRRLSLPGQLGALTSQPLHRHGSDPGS

COCC(C(=O)N1CCN(c2ccc(C(F)(F)F)cc2)CC1)N1C(=O)CCC1=O (stereo not given)
Activity (Mus musculus [1]): 122%
Time (Mus musculus [2]): 0.5 h
Activity (Mus musculus [3]): Dose-dependent effect
ED50 (Mus musculus [4]): 26 mg/kg
inhibition (INH) [5]: Not Active
inhibition (Rattus norvegicus [6]): inactive
inhibition [7]: inactive
Ratio TD50/ED50 (Mus musculus [8]): 1.6
inhibition (Rattus norvegicus [9]): inactive
inhibition (Rattus norvegicus [10]): inactive
Activity (Mus musculus [11]): 75%
inhibition (Rattus norvegicus [12]): inactive
inhibition in vivo at 100 mg/kg (Mus musculus [13]): 59.3%
Activity (Mus musculus [14]): 149.2%
Activity (Mus musculus [15]): Non-Toxic
Time (Mus musculus [16]): 0.25 to 1 h
inhibition (Rattus norvegicus [17]): inactive
Activity (Mus musculus [18]): inactive
Retention time [19]: 6.11 min
TD50 at 1 min [20]: 156 to 199 mg/kg
Ratio TD50/ED50 (Mus musculus [21]): 5.8 - 8.9
ED50 (Mus musculus [22]): 22.4 to 26.9 mg/kg
ED50 (Mus musculus [23]): 123 mg/kg
Ratio ED50 (Mus musculus [24]): 2
inhibition (Mus musculus [25]): Dose-dependent effect
